Measurements: ChEMBL document CHEMBL5620402, “Development of submicromolar 17β-HSD10 inhibitors and their in vitro and in vivo evaluation” (Eur J Med Chem, 2023)

Assays:
[1] = Aqueous solubility, logS of the compound at pH 7.4 phosphate buffer by nephelometry assay; type: physicochemical
How it was run: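 Nephelometry of compound suspensions in phosphate buffer pH 7.4. Stock was 160 μg/mL, sonicated and auto-diluted over 0–160 μg/mL, with higher stocks (640 μg/mL, 2.54 mg/mL) used if needed. Wells were shaken 30 s and laser-scanned. Solubility was derived by segmental linear regression.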

[2] = target: T1, 3-hydroxyacyl-CoA dehydrogenase type-2 (Homo sapiens) (UniProt Q99714); assay: Inhibition of recombinant 17beta-HSD10 (unknown origin) expressed in Escherichia coli BL21 (DE3) assessed as residual activity at 10 uM using acetoacetyl-CoA as substrate by SAAC method relative to control
T1 sequence (whole entry): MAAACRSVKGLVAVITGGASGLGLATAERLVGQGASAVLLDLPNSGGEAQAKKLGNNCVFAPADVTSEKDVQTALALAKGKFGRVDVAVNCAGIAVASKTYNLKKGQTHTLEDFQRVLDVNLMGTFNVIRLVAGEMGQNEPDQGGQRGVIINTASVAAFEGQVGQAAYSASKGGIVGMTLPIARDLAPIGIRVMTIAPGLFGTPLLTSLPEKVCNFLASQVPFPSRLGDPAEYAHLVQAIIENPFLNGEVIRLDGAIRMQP
How it was run: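 Recombinant 17β-HSD10 from E. coli BL21(DE3), 0.15 μg, was mixed with 320 μmol/L NADH in Tris-HCl pH 7.4 assay buffer. It was preincubated 5 min at 37 °C with 1 or 10 μM inhibitor or vehicle, then 320 μmol/L acetoacetyl-CoA was added. A340 was followed for 5 min. Residual activity is % of control, triplicate mean ± SD, with t-test versus control.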

[3] = target: T2, 3-hydroxyacyl-CoA dehydrogenase type-2 (Homo sapiens, UniProt Q99714); assay: Inhibition of recombinant 17beta-HSD10 (unknown origin) expressed in Escherichia coli BL21 (DE3) assessed as residual activity using acetoacetyl-CoA as substrate by SAAC method
T2 sequence (Q99714 whole entry): T1 sequence (whole entry)
How it was run: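 Recombinant 17β-HSD10 from E. coli BL21(DE3), 0.15 μg, was mixed with 320 μmol/L NADH in 10 mM Tris-HCl pH 7.4 buffer (150 mM NaCl, 1 mM DTT, 0.001% Tween 20, 0.01% BSA). It was preincubated 5 min at 37 °C with inhibitor, then 320 μmol/L acetoacetyl-CoA was added. A340 was followed for 5 min. IC50 came from non-linear regression of ≥3 independent runs in triplicate; Ki was calculated from IC50 per Cer et al.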

[4] = target: T3, Amine oxidase [flavin-containing] A (Sus scrofa, UniProt Q6Q2J0); assay: Inhibition of pig brain mitochondrial MAO-A using [3H]5-HT as substrate incubated for 60 mins by liquid scintillation counting analysis; type: mitochondria, Mitochondria
T3 sequence (Q6Q2J0 whole entry): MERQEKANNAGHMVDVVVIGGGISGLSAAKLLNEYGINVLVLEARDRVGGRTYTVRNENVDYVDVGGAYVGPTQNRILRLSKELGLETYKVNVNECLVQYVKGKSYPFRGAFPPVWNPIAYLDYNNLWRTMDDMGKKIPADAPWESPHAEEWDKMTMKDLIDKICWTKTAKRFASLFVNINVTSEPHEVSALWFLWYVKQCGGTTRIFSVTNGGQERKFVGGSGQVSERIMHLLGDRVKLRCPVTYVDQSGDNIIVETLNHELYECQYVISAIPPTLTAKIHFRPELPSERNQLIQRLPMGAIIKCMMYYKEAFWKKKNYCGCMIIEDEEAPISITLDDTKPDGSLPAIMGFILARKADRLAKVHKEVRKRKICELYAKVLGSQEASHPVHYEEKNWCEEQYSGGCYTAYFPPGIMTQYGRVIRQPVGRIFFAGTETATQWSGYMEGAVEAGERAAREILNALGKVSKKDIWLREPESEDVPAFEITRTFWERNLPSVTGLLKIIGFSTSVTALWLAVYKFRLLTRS
How it was run: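 Pig brain mitochondria were preincubated with drug at 5–7 concentrations (1–1000 μM) for 60 min at 37 °C. Radiolabelled substrate was then added: [3H]5-HT for MAO-A (20 min) or [14C]PEA for MAO-B (1 min). The aldehyde product was counted by liquid scintillation. IC50 came from four-parameter logistic fits; mean ± SE of ≥2 runs.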

[5] = Inhibition of complex II linked mitochondrial respiration in isolated pig brain mitochondria by O2k respirometry; set-up: species or system Sus scrofa
How it was run: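 Respirometry (Oxygraph-2k) of purified pig brain cortex mitochondria in state 3. Substrates were malate + pyruvate + ADP (Complex I) or ADP + rotenone + succinate (Complex II). One chamber was titrated with compound (10–20 concentrations, final 1.25–500 μM) and the other with DMSO; rates were expressed relative to DMSO. IC50 came from four-parameter logistic fits.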

SH-SY5Y [6] = assay: Cytotoxicity against human SH-SY5Y cells assessed as change in ATP level at 1 uM measured after 48 hrs by CellTiter-Glo assay; type: toxicity, cell-based
How it was run: (§1)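 HEK293 or SH-SY5Y cells in DMEM with 10% FBS, 2 mM glutamine and NEAA were seeded at 7,500 cells per well and grown 24 h. They were then exposed to 1 or 10 μM compound (final 1% DMSO) for 48 h. ATP was read by CellTiter-Glo luminescence after CellTox Green, normalised to 1% DMSO and 100 μM valinomycin controls. At least two experiments in tetraplicate.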

SH-SY5Y [7] = assay: Cytotoxicity against human SH-SY5Y cells assessed as change in ATP level at 10 uM measured after 48 hrs by CellTiter-Glo assay; type: toxicity, cell-based; how it was run: as §1
[8] = target: T1, 3-hydroxyacyl-CoA dehydrogenase type-2 (Homo sapiens); assay: Binding affinity to 17beta-HSD10 (unknown origin) assessed as increase in denaturation temperature by differential scanning fluorimetry (DSF) assay; conditions: dose 25-50 µM
How it was run: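 Thermal shift assay with 1.43 μM 17β-HSD10 in 100 mM potassium phosphate pH 8.0 with SYPRO Orange (1:1000). Compounds were tested at 25 and 50 μmol/L. Fluorescence (Ex/Em 490/575) was recorded over 25–90 °C at 1 °C/min and Tm taken from melting curves. Triplicate; mean ± SD.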

[9] = Cmax in male albino Wistar rat plasma at 60 mg/kg, po measured upto 1440 mins by HPLC-MS analysis; type: ADME, organism-based
How it was run: (§2)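 Oral gavage via blunt needle into the stomach of male wild-type rats. Dose was 60 mg/kg from a 16 mM solution in 10% NMP, 25% Kolliphor EL and 65% saline. Rats were sacrificed at 15 time-points from 5 to 1440 min, 3 per point. Plasma and brain were analysed by HPLC-MS with non-compartmental analysis; values are mean ± SE of three.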

[10] = AUC (0 to 1440 mins) in male albino Wistar rat plasma at 60 mg/kg, po measured upto 1440 mins by HPLC-MS analysis; type: ADME, organism-based; conditions: in vivo, 24 h; how it was run: as §2
[11] = Tmax in male albino Wistar rat brain at 60 mg/kg, po measured upto 1440 mins by HPLC-MS analysis; type: ADME, organism-based; how it was run: as §2
[12] = Permeability coefficient in male albino Wistar rat assessed as ratio of brain AUC to plasma AUC at 60 mg/kg, po measured upto 1440 mins by HPLC-MS analysis; type: ADME, organism-based; how it was run: as §2
[13] = Partition coefficient between Water and Octanol, logP of the compound by UHPLC-DAD-MS analysis; conditions: pH 7.4

logS0 [1]	Activity [2] [%]	IC50 [3] [nM]	Ki [3] [nM]	IC50 ([4]; read-out: IC50) [nM]	IC50 [5] [nM]	Activity [8]	Cmax [9] [nM]	AUC [10] [pmol·min]	Tmax [11] [min]	Kp at 24 h [12]	logP [13]	IC50 [4]	SMILES	Activity (SH-SY5Y [6])	Activity (SH-SY5Y [7])
-4.55	22	340	250	5800	27000	Dose-Dependent Effect	13.5	1431047	35	0.011	3.66		CC(=O)Nc1ccc2nc(NC(=O)Nc3ccc(O)c(Cl)c3)sc2c1	Non-Toxic	Non-Toxic
-4.36	17.5	310	230	85000	260000	Dose-Dependent Effect	6.85	212993	40	0.095	1.19		O=C(Nc1ccc(O)c(Cl)c1)Nc1nc2ccc(C(=O)O)cc2s1	Non-Toxic	Non-Toxic
-4.78	38.3	840	650								3.32	Not Active	NC(=O)c1ccc2nc(NC(=O)Nc3ccc(O)c(Cl)c3)sc2c1	Non-Toxic	Non-Toxic
-4.48	13	570	440	79000	98000						4.28		COc1ccc2nc(NC(=O)Nc3ccc(O)c(C(F)(F)F)c3)sc2c1		Toxic
